Laboratory results as given in ChEMBL document CHEMBL1122821, “Synthesis and some pharmacological properties of 18 potent O-alkyltyrosine-substituted antagonists of the vasopressor responses to arginine-vasopressin” (J Med Chem, 1985).
Starred links: 1 amine or outer side, 2 acyl side, 3 side chain; linkers in the order of their positions; H or OH if unused. Positions of bridges follow the written chain, without caps; N, C: chain ends. Non-standard residues stand in square brackets, D forms with d. Residues, ends and D or L forms follow the SMILES beside them. X2 = O=C(CC1(S[*:2])CCCCC1)[*:1]

Experiments:
Rattus norvegicus [1] = organism: Rattus norvegicus; experiment: Antidiuretic activity was evaluated for the compound in rats under ethanol anesthesia; antagonist; format: functional, Urine
Procedure, shortened: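 Rats under ethanol anesthesia, with USP posterior pituitary reference standard as agonist. Each peptide was given at a high and a low dose, bracketing the dose that cuts the response to 2x units of agonist to the 1x-unit response. Effective dose (nmol/kg) was interpolated on a log scale. In vivo pA2 = −log(effective dose / 67 mL/kg). Means ± SE of at least four estimates.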

Rattus norvegicus [2] = organism: Rattus norvegicus; experiment: In vitro anti-oxytocic potency was evaluated in the absence of Mg2+; format: functional; details: read-out: pA2 (converted)
Procedure, shortened: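 Isolated rat uterus in medium containing no Mg2+. USP posterior pituitary reference standard used as agonist. In vitro pA2 values were derived as in Bankowski et al.; means ± SE.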

Rattus norvegicus [3] = organism: Rattus norvegicus; experiment: In vitro anti-oxytocic potency was evaluated in the presence of 0.5 mM of Mg2+; format: functional; details: read-out: pA2 (converted)
Procedure, shortened: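 Isolated rat uterus in medium containing 0.5 mM Mg2+. USP posterior pituitary reference standard used as agonist. In vitro pA2 values were derived as in Bankowski et al.; means ± SE.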

Rattus norvegicus [4] = experiment: In vivo anti-vasopressor activity measured as the negative logarithm of the effective dose / the estimated volume of distribution (67 mL/kg); format: ADME, organism-based; details: read-out: pA2 (converted)
Procedure, shortened: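 Rats treated with phenoxybenzamine under urethane anesthesia. Pressor responses to the USP posterior pituitary standard were given intravenously. Effective dose (nmol/kg) was interpolated on a log scale; means ± SE of at least four estimates. pA2 = −log(effective dose / 67 mL/kg).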

Rattus norvegicus [5] = experiment: In vivo antidiuretic activity in rats under ethanol anesthesia.; format: functional, Urine
Procedure, shortened: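 Rats under ethanol anesthesia, with the USP posterior pituitary reference standard as reference. Agonistic activity is expressed in units per milligram.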

Row | SMILES | Activity (Rattus norvegicus [1]) | Kb (Rattus norvegicus [2]) | Kb (Rattus norvegicus [3]) | Kb (Rattus norvegicus [4]) | Activity (Rattus norvegicus [5])
1 | CCOc1ccc(C[C@@H]2NC(=O)CC3(CCCCC3)SSC[C@@H](C(=O)N3CCC[C@H]3C(=O)N[C@@H](CCCN=C(N)N)C(=O)NCC(N)=O)NC(=O)[C@H](CC(N)=O)NC(=O)[C@H](C(C)C)NC(=O)[C@H](Cc3ccccc3)NC2=O)cc1 (Y(Et)FVNCPRG-NH2; linker N-5 via X2) | 7.1 mg | 9.55 nM | 87.1 nM |  | 
2 | CCOc1ccc(C[C@@H]2NC(=O)CC3(CCCCC3)SSC[C@@H](C(=O)N3CCC[C@H]3C(=O)N[C@H](CCCN=C(N)N)C(=O)NCC(N)=O)NC(=O)[C@H](CC(N)=O)NC(=O)[C@H](C(C)C)NC(=O)[C@H](Cc3ccccc3)NC2=O)cc1 (Y(Et)FVNCP[dR]G-NH2; linker N-5 via X2) | 7.57 mg |  |  | 6.92 nM | 
3 | COc1ccc(C[C@@H]2NC(=O)CC3(CCCCC3)SSC[C@@H](C(=O)N3CCC[C@H]3C(=O)NC(CCCN=C(N)N)C(=O)NCC(N)=O)NC(=O)[C@H](CC(N)=O)NC(=O)[C@H](CCC(N)=O)NC(=O)[C@H](Cc3ccccc3)NC2=O)cc1 (stereo in doubt) |  | 28.2 nM | 15.5 nM | 3.89 nM | 0.23 units/mg
